In article PMC10126818 (RSC Advances, 2023):
“Also recorded” adds a separate entry of the source. Where no end group is shown, it is not given here.

Tested on: A549 cells
Assay: Cytotoxicity assay
Assay type: cell-based, human
How it was run: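 A549 cells (ATCC) seeded in 96-well plates at 5 × 10^3 cells per mL, grown 24 h. Medium replaced with matched concentrations (up to 160 μg mL−1) of free drug or peptide-nanocage-encapsulated drug (pH 8.09). Nanocages were made by emulsifying drug in chloroform into 1 mM peptide/PBS pH 7.4. After 24 h, CCK-8 added for 3 h; OD 450 nm read. Viability = (ODtest − ODblank)/(ODcontrol − ODblank) × 100%.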

Molecule | cell survival rate (160 μg mL^−1, 24 h culture, CCK-8, OD 450 nm) | cytotoxicity (in words) (24 h culture, CCK-8)
CC(=O)O[C@H]1C(=O)[C@@]2(C)[C@H]([C@H](OC(=O)c3ccccc3)[C@]3(O)C[C@H](OC(=O)[C@H](O)[C@@H](NC(=O)c4ccccc4)c4ccccc4)C(C)=C1C3(C)C)[C@]1(OC(C)=O)CO[C@@H]1C[C@@H]2O [PTX, Paclitaxel, reference compound] | approximately 60% | 
GNNQQNYPKKPGNNQQNY [GSLP, GNNQQNY-PKKP-GNNQQNY] |  | not concentration-dependent toxic; also recorded: do not exhibit cytotoxicity
